The target in data set [1] is T1, Sodium-dependent noradrenaline transporter (Homo sapiens, UniProt P23975). The data set is described as follows: Inhibition of [3H]noradrenalin reuptake at human NET expressed in LLCPK cells by scintillation proximity assay. The class given is cell-based. The essentials: (§1)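 Uptake-SPA on stably transfected LLCPK cells in HEPES buffer, pH 7.4. SERT: 25000 cells/well, 1.5 mg/mL beads, 35 nM [3H]serotonin. NET: 50000 cells/well, 1.5 mg/mL beads, 45 nM [3H]noradrenalin. DAT: 75000 cells/well, 2 mg/mL beads, 75 nM [3H]dopamine. Concentrations are those of the substrate addition. 1 h at room temperature; 4-parameter fit.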
T1 sequence (P23975 whole entry): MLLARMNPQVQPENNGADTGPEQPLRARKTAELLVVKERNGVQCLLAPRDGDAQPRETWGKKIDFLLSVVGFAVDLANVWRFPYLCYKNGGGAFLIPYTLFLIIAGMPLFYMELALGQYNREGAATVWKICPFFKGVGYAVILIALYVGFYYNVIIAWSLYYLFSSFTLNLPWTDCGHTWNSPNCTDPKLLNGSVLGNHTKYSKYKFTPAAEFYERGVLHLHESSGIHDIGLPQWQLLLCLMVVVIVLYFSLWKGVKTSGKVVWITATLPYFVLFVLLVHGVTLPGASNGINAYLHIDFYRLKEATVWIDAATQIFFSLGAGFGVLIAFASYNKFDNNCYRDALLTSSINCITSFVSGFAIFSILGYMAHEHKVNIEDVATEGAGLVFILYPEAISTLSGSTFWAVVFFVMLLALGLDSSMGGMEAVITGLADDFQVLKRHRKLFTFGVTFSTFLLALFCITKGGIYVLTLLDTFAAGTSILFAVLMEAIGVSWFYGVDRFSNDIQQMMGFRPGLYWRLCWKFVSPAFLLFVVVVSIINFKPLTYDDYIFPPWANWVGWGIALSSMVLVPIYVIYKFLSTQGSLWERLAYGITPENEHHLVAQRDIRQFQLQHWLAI
Background: Scintillation proximity formats need no separation of bound from free tracer.

Data set [2] deals with T2, Sodium-dependent dopamine transporter (Homo sapiens, UniProt Q01959). The experiment in a line: Displacement of [3H]WIN-35428 from human recombinant DAT expressed in BacMam virus-transduced cells by scintillation proximity assay. The class given is cell-based. In general terms: Loss of bound radioactivity is the signal in a displacement assay; it reports binding, not function.
T2 sequence (Q01959 whole entry): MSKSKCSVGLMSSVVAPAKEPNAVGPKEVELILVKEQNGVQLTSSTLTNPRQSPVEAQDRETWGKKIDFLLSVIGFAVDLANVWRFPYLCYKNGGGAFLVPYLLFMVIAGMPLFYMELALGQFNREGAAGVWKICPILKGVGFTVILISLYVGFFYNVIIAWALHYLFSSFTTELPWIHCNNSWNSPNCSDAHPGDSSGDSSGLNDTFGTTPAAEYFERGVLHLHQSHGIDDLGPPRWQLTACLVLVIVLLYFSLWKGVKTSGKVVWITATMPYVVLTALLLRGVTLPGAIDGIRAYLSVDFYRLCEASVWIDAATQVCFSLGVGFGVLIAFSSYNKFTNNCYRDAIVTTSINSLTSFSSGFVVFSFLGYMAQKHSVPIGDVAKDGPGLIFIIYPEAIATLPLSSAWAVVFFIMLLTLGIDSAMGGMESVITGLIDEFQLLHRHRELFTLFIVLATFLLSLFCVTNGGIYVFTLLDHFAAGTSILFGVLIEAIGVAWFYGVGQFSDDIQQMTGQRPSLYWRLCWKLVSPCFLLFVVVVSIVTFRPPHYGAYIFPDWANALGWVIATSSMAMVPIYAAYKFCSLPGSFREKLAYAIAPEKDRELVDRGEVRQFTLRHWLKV

Data set [3] has as its target T3, Sodium-dependent serotonin transporter (Homo sapiens, UniProt P31645). The data set is described as follows: Inhibition of [3H]serotonin reuptake at human SERT expressed in LLCPK cells by scintillation proximity assay. The class given is cell-based. The essentials: as §1
For data set [4], the target named is T3, Sodium-dependent serotonin transporter. The experiment in a line: Displacement of [3H]citalopram from human recombinant SERT expressed in BacMam virus-transduced cells by scintillation proximity assay. The class given is cell-based. A digest of the protocol: (§2)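 BacMam-transduced membranes in SPA format. SERT: 1 mg/mL beads, 6 μg/mL membranes, 3 nM [3H]citalopram. NET: 2 mg/mL beads, 40 μg/mL membranes, 10 nM [3H]nisoxetine. Incubated overnight at room temperature; pKi from pIC50 by Cheng-Prusoff.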

Data set [5] addresses T1, Sodium-dependent noradrenaline transporter. The experiment in a line: Displacement of [3H]nisoxetine from human recombinant NET expressed in BacMam virus-transduced cells by scintillation proximity assay. The class given is cell-based. A digest of the protocol: as §2
In data set [6] the target is T2, Sodium-dependent dopamine transporter. The data set is described as follows: Inhibition of [3H]dopamine reuptake at human DAT expressed in LLCPK cells by scintillation proximity assay. The class given is cell-based. A digest of the protocol: as §1
A further data set addresses Cytochrome P450 3A4 (Homo sapiens, UniProt P08684). The experiment in a line: Inhibition of human CYP3A4 by fluorescence assay.
For another data set, the target named is T4, Cytochrome P450 1A2 (Homo sapiens, UniProt P05177).
T4 sequence (P05177 whole entry): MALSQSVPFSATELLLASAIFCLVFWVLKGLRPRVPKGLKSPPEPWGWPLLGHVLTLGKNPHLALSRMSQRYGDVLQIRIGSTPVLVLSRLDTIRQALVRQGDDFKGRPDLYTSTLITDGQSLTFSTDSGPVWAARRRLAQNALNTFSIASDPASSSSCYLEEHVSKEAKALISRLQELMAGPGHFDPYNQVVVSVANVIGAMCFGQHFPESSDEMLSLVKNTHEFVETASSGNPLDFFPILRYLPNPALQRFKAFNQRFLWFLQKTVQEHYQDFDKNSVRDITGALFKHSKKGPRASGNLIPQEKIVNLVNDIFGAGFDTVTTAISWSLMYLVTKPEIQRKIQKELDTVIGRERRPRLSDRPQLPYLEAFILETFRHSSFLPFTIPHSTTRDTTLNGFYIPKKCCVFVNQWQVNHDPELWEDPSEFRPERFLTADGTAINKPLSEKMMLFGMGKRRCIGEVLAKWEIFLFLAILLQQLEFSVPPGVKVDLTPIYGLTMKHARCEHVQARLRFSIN
The data set is described as follows: Inhibition of human CYP1A2 by fluorescence assay. Format: ADME. A digest of the protocol:
(§3)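 Recombinant human P450 bactosomes (0.1 mg/mL) in 50 mM phosphate, pH 7.4. Test compound at 0.1-10 μM, preincubated 10 min at 37 °C with fluorogenic substrate: ethoxyresorufin 0.5 μM (1A2), FCA 50 μM (2C9), BMC 10 μM (2C19), MMC 10 μM (2D6).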

In another data set the target is Cytochrome P450 2D6 (Homo sapiens, UniProt P10635). The data set is described as follows: Inhibition of human […] by fluorescence assay. Format: ADME. A digest of the protocol: as §3
Sequence of Cytochrome P450 2D6 (P10635 whole entry): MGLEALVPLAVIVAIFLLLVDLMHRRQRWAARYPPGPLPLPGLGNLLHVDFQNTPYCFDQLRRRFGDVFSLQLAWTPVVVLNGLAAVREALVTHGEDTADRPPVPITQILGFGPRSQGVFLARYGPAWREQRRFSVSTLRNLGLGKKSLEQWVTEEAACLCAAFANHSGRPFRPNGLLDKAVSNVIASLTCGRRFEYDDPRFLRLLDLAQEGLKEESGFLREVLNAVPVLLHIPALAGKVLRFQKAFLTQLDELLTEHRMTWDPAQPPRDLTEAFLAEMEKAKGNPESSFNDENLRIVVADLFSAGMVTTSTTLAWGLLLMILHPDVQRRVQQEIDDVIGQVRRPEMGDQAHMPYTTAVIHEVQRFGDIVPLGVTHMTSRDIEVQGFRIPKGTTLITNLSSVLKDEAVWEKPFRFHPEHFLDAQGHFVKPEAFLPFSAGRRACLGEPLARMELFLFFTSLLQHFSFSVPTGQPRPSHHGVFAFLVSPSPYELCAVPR
In the next data set the target is Cytochrome P450 2C19 (Homo sapiens, UniProt P33261). The experiment in a line: Inhibition of human CYP2C19 by fluorescence assay. The class given is ADME. The essentials: as §3
Sequence of Cytochrome P450 2C19 (P33261 whole entry): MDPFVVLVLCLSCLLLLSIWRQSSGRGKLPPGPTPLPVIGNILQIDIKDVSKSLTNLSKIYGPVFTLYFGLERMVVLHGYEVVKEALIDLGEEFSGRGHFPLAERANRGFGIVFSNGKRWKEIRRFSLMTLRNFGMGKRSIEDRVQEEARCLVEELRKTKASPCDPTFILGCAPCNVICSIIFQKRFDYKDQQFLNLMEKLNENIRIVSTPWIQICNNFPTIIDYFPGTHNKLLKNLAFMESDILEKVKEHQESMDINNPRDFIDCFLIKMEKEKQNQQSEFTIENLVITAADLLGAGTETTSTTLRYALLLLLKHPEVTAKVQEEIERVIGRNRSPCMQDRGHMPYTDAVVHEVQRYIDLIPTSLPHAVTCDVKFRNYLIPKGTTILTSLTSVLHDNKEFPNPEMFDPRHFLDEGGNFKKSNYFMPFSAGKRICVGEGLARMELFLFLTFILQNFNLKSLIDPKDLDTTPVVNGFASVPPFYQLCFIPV
The next data set deals with Cytochrome P450 2C9 (Homo sapiens, UniProt P11712). The data set is described as follows: Inhibition of human CYP2C9 by fluorescence assay. The class given is ADME. The essentials: as §3
Sequence of Cytochrome P450 2C9 (P11712 whole entry): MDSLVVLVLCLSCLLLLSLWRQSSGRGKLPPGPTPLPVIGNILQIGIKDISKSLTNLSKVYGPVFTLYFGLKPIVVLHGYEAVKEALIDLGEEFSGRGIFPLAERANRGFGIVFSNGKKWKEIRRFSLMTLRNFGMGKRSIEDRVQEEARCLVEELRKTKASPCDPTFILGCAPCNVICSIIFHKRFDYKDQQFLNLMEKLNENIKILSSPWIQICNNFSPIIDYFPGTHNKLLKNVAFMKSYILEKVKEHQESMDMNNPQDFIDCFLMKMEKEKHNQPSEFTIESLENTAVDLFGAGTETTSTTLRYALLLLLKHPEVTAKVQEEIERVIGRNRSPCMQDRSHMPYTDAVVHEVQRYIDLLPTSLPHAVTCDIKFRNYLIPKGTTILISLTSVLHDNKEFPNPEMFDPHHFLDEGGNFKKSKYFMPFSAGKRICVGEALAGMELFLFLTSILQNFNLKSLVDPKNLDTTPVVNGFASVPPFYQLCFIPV
Data set [7] is filed under the species Homo sapiens. The data set is described as follows: Selectivity for human recombinant SERT over human recombinant DAT.
Data set [8] is filed under the species Homo sapiens. The experiment in a line: Selectivity for human recombinant NET over human recombinant DAT.
Data set [9] can be described thus: Fraction unbound in rat brain. The settings on record: brain. The class given is ADME, tissue-based.
Data set [10] is described as follows: Blood clearance in rat. The class given is ADME, organism-based.
The nature of data set [11]: Volume of distribution in rat. The settings on record: in vivo. Format: ADME, organism-based.
Data set [12] can be described thus: Ratio of drug level in brain to blood in rat. Format: ADME, tissue-based. The settings on record: read-out: BBR.
A short description of data set [13]: (§4) Half life in rat. The settings on record: in vivo. Format: ADME, organism-based.
A short description of data set [14]: Bioavailability in rat. The settings on record: in vivo. Format: ADME, organism-based.
The subject of data set [15] is Liver microsomes. The experiment in a line: Intrinsic clearance in rat liver microsomes assessed per gram of protein at 0.5 uM after 30 mins by HPLC-MS/MS analysis. Format: ADME, Microsome. The settings on record: microsomes, 0.5 h, 0.5 µM. The essentials:
(§5)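 Compound at 0.5 μM with rat or human liver microsomes (0.5 mg protein/mL), 50 mM phosphate, pH 7.4, 37 °C, started with NADPH. Sampled at 0-30 min, acetonitrile quench, HPLC-MS/MS. CLi from first-order elimination constant, scaled assuming 52.5 mg microsomal protein/g.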
(In general: Microsomes from liver hold many membrane-bound enzymes, among them those of drug oxidation.)

Data set [16] concerns Liver microsomes. The data set is described as follows: Intrinsic clearance in human liver microsomes assessed per gram of protein at 0.5 uM after 30 mins by HPLC-MS/MS analysis. The class given is ADME, Microsome. The settings on record: microsomes, 0.5 h, 0.5 µM. The essentials:
as §5

The species entered for the next data set is Rattus norvegicus. Described as §4. The class given is ADME, organism-based. The settings on record: in vivo.

A value given as a limit tells only on which side of the number the result lay.

T3 sequence (P31645 whole entry): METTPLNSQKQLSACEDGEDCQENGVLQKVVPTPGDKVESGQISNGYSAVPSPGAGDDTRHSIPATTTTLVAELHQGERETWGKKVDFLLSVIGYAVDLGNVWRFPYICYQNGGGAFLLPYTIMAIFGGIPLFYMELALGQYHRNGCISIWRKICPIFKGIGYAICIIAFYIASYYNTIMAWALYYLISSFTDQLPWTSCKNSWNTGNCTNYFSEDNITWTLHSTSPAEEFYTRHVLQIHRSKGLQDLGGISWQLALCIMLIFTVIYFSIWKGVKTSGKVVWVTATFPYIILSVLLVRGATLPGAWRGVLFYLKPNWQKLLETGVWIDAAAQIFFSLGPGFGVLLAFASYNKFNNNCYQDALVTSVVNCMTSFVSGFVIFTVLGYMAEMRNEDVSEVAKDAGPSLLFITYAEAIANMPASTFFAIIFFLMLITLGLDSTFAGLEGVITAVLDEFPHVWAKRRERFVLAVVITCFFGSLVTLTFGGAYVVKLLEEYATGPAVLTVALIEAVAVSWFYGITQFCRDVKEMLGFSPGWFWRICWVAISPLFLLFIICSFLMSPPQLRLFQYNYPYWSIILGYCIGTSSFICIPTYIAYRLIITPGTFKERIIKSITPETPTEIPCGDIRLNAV
Sequence of Cytochrome P450 3A4 (P08684 whole entry): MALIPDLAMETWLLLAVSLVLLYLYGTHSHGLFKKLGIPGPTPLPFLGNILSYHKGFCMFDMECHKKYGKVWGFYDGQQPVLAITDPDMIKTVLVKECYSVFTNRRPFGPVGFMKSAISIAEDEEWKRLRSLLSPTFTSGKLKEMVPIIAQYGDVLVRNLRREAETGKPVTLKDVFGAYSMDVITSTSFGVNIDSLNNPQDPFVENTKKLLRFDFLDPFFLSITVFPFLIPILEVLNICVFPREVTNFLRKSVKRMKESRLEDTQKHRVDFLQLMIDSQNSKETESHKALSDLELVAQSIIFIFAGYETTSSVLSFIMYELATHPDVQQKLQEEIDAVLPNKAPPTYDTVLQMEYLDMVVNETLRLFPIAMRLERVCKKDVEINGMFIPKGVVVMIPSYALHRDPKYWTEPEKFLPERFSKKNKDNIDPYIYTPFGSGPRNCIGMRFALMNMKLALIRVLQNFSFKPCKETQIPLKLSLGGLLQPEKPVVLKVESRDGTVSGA

Take `COCC[C@H]1[C@]2(C)CNC[C@]12c1ccc(Cl)c(Cl)c1` (relative stereo): the values for the IC50 in data set [1], in data set [3] and in [6] were 0.398 nM, 1.58 nM and 15.8 nM, respectively. For the same molecule, the Ki in data set [2] is 50.1 nM; in data set [4] it was 0.251 nM; in [5], 1 nM.
Take `Cc1csc(C[C@H]2[C@@H]3CNC[C@@]32c2ccc(Cl)c(Cl)c2)n1` (relative stereo): the IC50 is 0.251 nM in data set [1], 1 nM in [3] and 20 nM in data set [6]. Besides, the values for the Ki in data set [2], in data set [4] and in [5] were 20 nM, 0.0794 nM and 0.126 nM, respectively.
Consider `Clc1ccc([C@@]2(COC3CCC3)[C@@H]3CNC[C@@H]32)cc1Cl`, for which the IC50 on Cytochrome P450 3A4 is 3000 nM; on Cytochrome P450 1A2, > 10000 nM; at Cytochrome P450 2D6, > 10000 nM; against Cytochrome P450 2C19, > 10000 nM; against Cytochrome P450 2C9, > 10000 nM. The Ki in [2] is 6.31 nM; in data set [4] it was 0.398 nM; in data set [5], 2.51 nM.
`COC[C@H]1[C@@H]2CNC[C@@]21c1ccc(Cl)c(Cl)c1` (relative stereo): the Selectivity ratio in the data set listed under Homo sapiens [7] and in the data set listed under Homo sapiens [8] was 70 throughout.
Regarding `FC(F)(F)COC[C@@H]1[C@H]2CNC[C@]21c1ccc(Cl)c(Cl)c1` (stereo in doubt), in data set [9], the fraction unbound is 0.006. Moreover, the clearance in [10] came out at 42 mL/min/kg. In addition, the Ki in data set [2] was 25.1 nM; in data set [4], 0.631 nM; in [5], 1.58 nM. Also, the Vd in data set [11] turned out to be 3.2 L/kg. Also, the Kp in [12] was 18. The same molecule showed a half-life in data set [13] of 1.4 h. Further, in data set [14], the bioavailability turned out to be 41%.
As to `Clc1ccc([C@@]23CNC[C@@H]2[C@H]3COCC2CC2)cc1Cl` (stereo in doubt), in data set [9], the fraction unbound came out at 0.001. In addition, the CL with Liver microsomes [15] was 2.6 mL/min/g; in the data set with Liver microsomes [16] it was < 0.5 mL/min/g. This molecule also came in with a clearance in [10] of 72 mL/min/kg. The IC50 on Cytochrome P450 3A4 was > 10000 nM; against Cytochrome P450 1A2, > 10000 nM; against Cytochrome P450 2D6, 1000 nM; against Cytochrome P450 2C19, 3000 nM; at Cytochrome P450 2C9, > 10000 nM. Further, the figures for the Ki in data set [2], in data set [4] and in [5] were 12.6 nM, 0.316 nM and 0.631 nM, respectively. The same molecule returned a Vd in data set [11] of 5.2 L/kg. In addition, in [12], the Kp amounted to 10. In addition, the half-life in data set [13] is 1 h. In data set [14], the bioavailability is 32%.
For `FC(F)(F)COC[C@H]1[C@@H]2CNC[C@@]21c1ccc(Cl)c(Cl)c1` (stereo in doubt), in data set [9], the fraction unbound worked out at 0.006. For the same molecule, the figures for the inhibition constant (Ki) in data set [2], in data set [4] and in [5] were 50.1 nM, 1.26 nM and 3.98 nM, respectively. Further, the Kp in [12] stood at 18. In the data set filed under Rattus norvegicus, this molecule yielded a t1/2 of 1.4 h.

In general, IC50 refers to the concentration at which inhibition is half-maximal. In general, Ki refers to a dissociation constant, usually derived from enzyme kinetics or from competition with a known ligand. Broadly, the fraction unbound is the share of the substance not bound to proteins or other matrix. Read a high fraction unbound as much free substance. The term clearance denotes the volume of plasma or blood freed of the substance per unit of time. A low value points to a low capacity for elimination. What is called Vd is a proportionality between amount in the body and measured concentration, not a real space. For orientation: half-life means the time in which the quantity being followed falls by half. High values mean slow loss, low ones fast loss. In general, bioavailability refers to the share of a dose that reaches the circulation, judged against a reference dose that is usually intravenous.
